Drawing on ChEMBL document CHEMBL1122089, “Synthesis and biological activity of some very hydrophobic superagonist analogues of luteinizing hormone-releasing hormone” (1982), this text covers Potency and ED50 for 15 compounds.

For assay [1], the species on record is Rattus norvegicus. Kind of assay: Suppression of estrus cyclicity in rat relative to [D-Trp6, ProNHEt9]. It is filed as functional.
The species entered for assay [2] is Rattus norvegicus. The assay is described as follows: Suppression of estrus cyclicity in rat. It is filed as functional. The essentials: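 Adult female Sprague-Dawley rats (~160 g), groups of 10, 14:10 light/dark, food and water ad libitum. Compound in 0.1% BSA-saline vehicle given sc twice daily (0800, 1630 h), 0.1 or 0.2 mL/injection, 14 consecutive days; at least four doses at 2-fold dilutions; vehicle and positive controls. Daily vaginal lavage; percent of rats in persistent diestrus from day 4 plotted against log dose; ED50 in µg/injection.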

In turn, `CCNC(=O)[C@@H]1CCCN1C(=O)[C@H](CCCN=C(N)N)NC(=O)[C@H](CC(C)C)N(C)C(=O)[C@@H](Cc1ccc2ccccc2c1)NC(=O)[C@H](Cc1ccc(O)cc1)NC(=O)[C@H](CO)NC(=O)[C@H](Cc1c[nH]c2ccccc12)NC(=O)[C@H](Cc1c[nH]cn1)NC(=O)[C@@H]1CCC(=O)N1` registered a Potency in the assay filed under Rattus norvegicus [1] of 1.8. The ED50 in the assay listed under Rattus norvegicus [2] was 0.12 µg.

The compound `CCNC(=O)[C@@H]1CCCN1C(=O)[C@H](CCCN=C(N)N)NC(=O)[C@H](CC(C)C)NC(=O)[C@@H](Cc1ccc2ccccc2c1)NC(=O)[C@H](Cc1ccc(O)cc1)NC(=O)[C@H](CO)NC(=O)[C@H](Cc1cccc2ccccc12)NC(=O)[C@H](Cc1c[nH]cn1)NC(=O)[C@@H]1CCC(=O)N1` had a Potency in the assay listed under Rattus norvegicus [1] of 0.9. This compound yielded an ED50 in the assay listed under Rattus norvegicus [2] of 0.16 µg.

Turning to `CCNC(=O)[C@@H]1CCCN1C(=O)[C@H](CCCN=C(N)N)NC(=O)[C@H](CC(C)C)NC(=O)[C@@H](CC(c1ccccc1)c1ccccc1)NC(=O)[C@H](Cc1ccc(O)cc1)NC(=O)[C@H](CO)NC(=O)[C@H](Cc1c[nH]c2ccccc12)NC(=O)[C@H](Cc1c[nH]cn1)NC(=O)[C@@H]1CCC(=O)N1`, the Potency in the assay filed under Rattus norvegicus [1] amounted to 0.9. Further, in the assay listed under Rattus norvegicus [2], the ED50 was found to be 0.11 µg.

Consider `Cc1cc(C)c(C[C@@H](NC(=O)[C@H](Cc2ccc(O)cc2)NC(=O)[C@H](CO)NC(=O)[C@H](Cc2c[nH]c3ccccc23)NC(=O)[C@H](Cc2c[nH]cn2)NC(=O)[C@@H]2CCC(=O)N2)C(=O)N(C)[C@@H](CC(C)C)C(=O)N[C@@H](CCCN=C(N)N)C(=O)N2CCC[C@H]2C(=O)NCC(N)=O)c(C)c1`, for which the Potency in the assay filed under Rattus norvegicus [1] came out at 1.1.

Take `CCNC(=O)[C@@H]1CCCN1C(=O)[C@H](CCCN=C(N)N)NC(=O)[C@H](CC(C)C)NC(=O)[C@@H](Cc1ccc2ccccc2c1)NC(=O)[C@H](Cc1ccc(O)cc1)NC(=O)[C@H](CO)NC(=O)[C@H](Cc1c[nH]c2ccccc12)NC(=O)[C@H](Cc1c[nH]cn1)NC(=O)[C@@H]1CCC(=O)N1`: the Potency in the assay listed under Rattus norvegicus [1] stood at 0.9. The compound further showed an ED50 in the assay listed under Rattus norvegicus [2] of 0.22 µg.

In the assay listed under Rattus norvegicus [1], `CCNC(=O)[C@@H]1CCCN1C(=O)[C@H](CCCN=C(N)N)NC(=O)[C@H](CC(C)C)NC(=O)[C@@H](Cc1c[nH]c2ccccc12)NC(=O)[C@H](Cc1ccc(O)cc1)NC(=O)[C@H](CO)NC(=O)[C@H](Cc1c[nH]c2ccccc12)NC(=O)[C@H](Cc1c[nH]cn1)NC(=O)[C@@H]1CCC(=O)N1` came in with a Potency of 1. The same compound showed an ED50 in the assay filed under Rattus norvegicus [2] of 0.14 µg.

As to `CC(C)C[C@H](NC(=O)[C@@H](Cc1c2ccccc2cc2ccccc12)NC(=O)[C@H](Cc1ccc(O)cc1)NC(=O)[C@H](CO)NC(=O)[C@H](Cc1c[nH]c2ccccc12)NC(=O)[C@H](Cc1c[nH]cn1)NC(=O)[C@@H]1CCC(=O)N1)C(=O)N[C@@H](CCCN=C(N)N)C(=O)N1CCC[C@H]1C(=O)NCC(N)=O`, the Potency in the assay listed under Rattus norvegicus [1] amounted to 0.5. In addition, in the assay listed under Rattus norvegicus [2], the ED50 amounted to 0.27 µg.

Consider `CC(C)C[C@H](NC(=O)[C@@H](Cc1ccc(-c2ccccc2)cc1)NC(=O)[C@H](Cc1ccc(O)cc1)NC(=O)[C@H](CO)NC(=O)[C@H](Cc1c[nH]c2ccccc12)NC(=O)[C@H](Cc1c[nH]cn1)NC(=O)[C@@H]1CCC(=O)N1)C(=O)N[C@@H](CCCN=C(N)N)C(=O)N1CCC[C@H]1C(=O)NCC(N)=O`, for which the Potency in the assay filed under Rattus norvegicus [1] is on record as 1.4.

As to `CC(C)C[C@H](NC(=O)[C@@H](Cc1ccc2ccccc2c1Br)NC(=O)[C@H](Cc1ccc(O)cc1)NC(=O)[C@H](CO)NC(=O)[C@H](Cc1c[nH]c2ccccc12)NC(=O)[C@H](Cc1c[nH]cn1)NC(=O)[C@@H]1CCC(=O)N1)C(=O)N[C@@H](CCCN=C(N)N)C(=O)N1CCC[C@H]1C(=O)NCC(N)=O`, the Potency in the assay filed under Rattus norvegicus [1] is 1. The compound further registered an ED50 in the assay filed under Rattus norvegicus [2] of 0.15 µg.

Consider `COc1cc(C[C@@H](NC(=O)[C@H](Cc2ccc(O)cc2)NC(=O)[C@H](CO)NC(=O)[C@H](Cc2c[nH]c3ccccc23)NC(=O)[C@H](Cc2c[nH]cn2)NC(=O)[C@@H]2CCC(=O)N2)C(=O)N[C@@H](CC(C)C)C(=O)N[C@@H](CCCN=C(N)N)C(=O)N2CCC[C@H]2C(=O)NCC(N)=O)cc(OC)c1OC`, for which the Potency in the assay filed under Rattus norvegicus [1] came to 1.4. In the assay listed under Rattus norvegicus [2], this compound gave an ED50 of 0.09 µg.

`CC(C)C[C@H](NC(=O)[C@@H](CC1CCCCC1)NC(=O)[C@H](Cc1ccc(O)cc1)NC(=O)[C@H](CO)NC(=O)[C@H](Cc1c[nH]c2ccccc12)NC(=O)[C@H](Cc1c[nH]cn1)NC(=O)[C@@H]1CCC(=O)N1)C(=O)N[C@@H](CCCN=C(N)N)C(=O)N1CCC[C@H]1C(=O)NCC(N)=O` displayed a Potency in the assay listed under Rattus norvegicus [1] of 0.5. In the assay filed under Rattus norvegicus [2], the ED50 stood at 0.3 µg.

In the assay listed under Rattus norvegicus [1], `CC(C)C[C@H](NC(=O)[C@@H](Cc1ccc(C(F)(F)F)cc1)NC(=O)[C@H](Cc1ccc(O)cc1)NC(=O)[C@H](CO)NC(=O)[C@H](Cc1c[nH]c2ccccc12)NC(=O)[C@H](Cc1c[nH]cn1)NC(=O)[C@@H]1CCC(=O)N1)C(=O)N[C@@H](CCCN=C(N)N)C(=O)N1CCC[C@H]1C(=O)NCC(N)=O` showed a Potency of 1.4. In the assay filed under Rattus norvegicus [2], this compound showed an ED50 of 0.11 µg.

In the assay filed under Rattus norvegicus [1], `CC(C)C[C@H](NC(=O)[C@@H](Cc1c(F)c(F)c(F)c(F)c1F)NC(=O)[C@H](Cc1ccc(O)cc1)NC(=O)[C@H](CO)NC(=O)[C@H](Cc1c[nH]c2ccccc12)NC(=O)[C@H](Cc1c[nH]cn1)NC(=O)[C@@H]1CCC(=O)N1)C(=O)N[C@@H](CCCN=C(N)N)C(=O)N1CCC[C@H]1C(=O)NCC(N)=O` had a Potency of 1.2. In addition, in the assay filed under Rattus norvegicus [2], the ED50 is 0.12 µg.

`Cc1cc(C)c(C[C@@H](NC(=O)[C@H](Cc2ccc(O)cc2)NC(=O)[C@H](CO)NC(=O)[C@H](Cc2c[nH]c3ccccc23)NC(=O)[C@H](Cc2c[nH]cn2)NC(=O)[C@@H]2CCC(=O)N2)C(=O)N[C@@H](CC(C)C)C(=O)N[C@@H](CCCN=C(N)N)C(=O)N2CCC[C@H]2C(=O)NCC(N)=O)c(C)c1` registered a Potency in the assay listed under Rattus norvegicus [1] of 2. In the assay filed under Rattus norvegicus [2], this compound showed an ED50 of 0.07 µg.

In turn, `CC(C)C[C@H](NC(=O)[C@@H](Cc1ccc2ccccc2c1)NC(=O)[C@H](Cc1ccc(O)cc1)NC(=O)[C@H](CO)NC(=O)[C@H](Cc1c[nH]c2ccccc12)NC(=O)[C@H](Cc1c[nH]cn1)NC(=O)[C@@H]1CCC(=O)N1)C(=O)N[C@@H](CCCN=C(N)N)C(=O)N1CCC[C@H]1C(=O)NCC(N)=O` came in with a Potency in the assay filed under Rattus norvegicus [1] of 1.9. Further, the ED50 in the assay listed under Rattus norvegicus [2] was determined as 0.07 µg.
